This sample holds only a part of the variants without activity.
B1: tRNA (parent)
chain: GUUCCGUUGGCGUAAUGGUAACGCGUCUCCCUCCUAAGGAGAAGACUGCGGGUUCGAGUCCCGUACGGAACG

Variants of: B1
Experiment: yeast fitness relative to wild type (ratio to wild type); higher = fitter; tRNA-Arg(CCU), competitive growth, 37 C, YPD
How it was run: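 Amplicons of the tRNA-Arg(CCU) gene were sequenced, 100-nucleotide paired-end, from the start population and from each end population of a pooled yeast competition. The competition, in six parallel replicates, lasted 24 hours in YPD at 37°C. Fitness relative to wild type was calculated from changes in genotype frequencies. Genotypes had to have ≥ 100 starting reads, and estimates < 0.5 were set to 0.5.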

GUUCCGUUGGAGUAACGCUAACGCGUCUCCCUCCUAAGGAGAAGCCUGCGGGUUCGUGCCCCGUACGGAACG [C11A U16C G18C A45C A57U U59C] and GUUCCGUUGGAGUAACGCUAACGCGUCUCCCUCCUAAGGAGAAGCCUGCGGGUUCGAGACCCGUACGGAACG [C11A U16C G18C A45C U59A] cannot be ordered by yeast fitness: at most 0.5 for the first, at most 0.5 for the second.

GUUCCGUUGGAGCGAUGGUAACGCGUCUCCCUCCUAAGGAGAACAAUGGGGGUUCGAGUCCCGUACGGAACG [C11A U13C A14G G44C C46A C49G] and GUUCCGUUGGAGUAACGGUAACGCGUCUCCCUCGUAAGGAGAAGACUGCGGGUUCGAGUCCCGUGCAGAACG [C11A U16C C34G A65G G67A] cannot be ordered by yeast fitness: at most 0.5 for the first, at most 0.5 for the second.

GUUCCGUUGGAGUAAUGGUAACGCGUCGCCCUACUAAGGAGAAGGCUGCGGGUUCGAGUCCCGUUCGGAACG [C11A U28G C33A A45G A65U] and GUUCCGUUGGAGUAACGCUAACGCGUCUCCCUCCUAAGGAGAAGCCUGCGGGUUCGCGUCCUGUACGGAACG [C11A U16C G18C A45C A57C C62U] cannot be ordered by yeast fitness: at most 0.5 for the first, at most 0.5 for the second.

GUUCCGUUGGAGUAACGGUAACGCGUCUCCCGCCUAAGGAGAAGACUGGGGGUUCGAGUCCUGUACGGAACG [C11A U16C U32G C49G C62U] and GUUCCGUUGGAGUAAUGGAAACGCGUUUCCCUCCUAAGGAGUAGCCUGCGGGUUUGAGUCCCGUACGGCACG [C11A U19A C27U A42U A45C C55U A69C] cannot be ordered by yeast fitness: at most 0.5 for the first, at most 0.5 for the second.

Compared with GUUCCGUUGGAGUAAUGGGAACGCGUCUCCCUCCUGAGGAGAAGACUGCGGGCCCGAGUCCCGUACGGCACG [C11A U19G A36G U53C U54C A69C], GUUCCGUUGGAGUAACGGUAACGCGUCUCCCGCCUAAGGAGAAGACUGCGGGUUCGAGUCCCGUACGGAACG [C11A U16C U32G] is higher in yeast fitness: at most 0.5 for the first, 0.523 for the second.

Compared with GUUCCGUUGGAGUAACGGUAACGCGUCUCCCGCCUGAGGAGAAGACUGGGGGUUAGAGUCCCGUACGGAACG [C11A U16C U32G A36G C49G C55A], GUUCCGUUGGAGUAAUGGUAACGCGUCCCCCUCCUAAGGAGAAGACUGCGGGUUCGAGUCCCGUACGGUACG [C11A U28C A69U] is lower in yeast fitness: 0.53 for the first, at most 0.5 for the second.

Compared with GUUCCGUUGGAGUAAUGGAAACGCGUCUCCCUCCUAAGGAGAAGACUGCGGGUUAGAGUCUCGUACGGAACG [C11A U19A C55A C61U], GUUCCGUUGGAGUAAUGGUAACGCGUCUCCCAUCUAAGGAGAAGACUGCGGGUUCGAGUCCCGUACGCAACG [C11A U32A C33U G68C] is lower in yeast fitness: 0.605 for the first, at most 0.5 for the second.

Compared with GUUCCGUUGGAGUAAUGGUAACGCGUCUCCCGCCUAAGGAGAAGACUGCGGGUUCGAGUCACGUACGGAACG [C11A U32G C61A], GUUCCGUUGGAGAAAUGGUAACGCGUCUACCUCCUAAGGAGAAGACUACGGGUUCGAGUCCCGUAUGGAACG [C11A U13A C29A G48A C66U] is lower in yeast fitness: 0.58 for the first, at most 0.5 for the second.

GUUCCGUUGGAGGAAUGGUAACGCGUCUCCCUCGUAAGGAGAUGACUGCGGGUUCGAGUCGCGUACGGAACG [C11A U13G C34G A43U C61G] and GUUCCGUUGGAGAUAUGGUAACCCGUCUCCCUCCUAAGGAGAAGACUGCGGGUUCGAGUCCCGUACGGUACG [C11A U13A A14U G23C A69U] cannot be ordered by yeast fitness: at most 0.5 for the first, at most 0.5 for the second.

GUUCCGUUGGAGUAAAGGUAACGCGUCUCGCUCCUAAGGAGAACACUGCGGGUUCGAGUCACGUACGGAACG [C11A U16A C30G G44C C61A] and GUUCCGUUGGAGUAAUGGAAACGCGUCUCCCUCCUAAGGAGUAGCCCGCGGGUUUGAGUCCCGUACGGCACG [C11A U19A A42U A45C U47C C55U A69C] cannot be ordered by yeast fitness: at most 0.5 for the first, at most 0.5 for the second.

GUUCCGUUGGAGCAAUGGUAACGCGUAUCCCUCCUAAGGAGAAGACUGCGGGUUCGAGUGCCGUGCGGAACG [C11A U13C C27A C60G A65G] and GUUCCGUUGGAGUAAGGGUAACGCGUCUCCCUUCUAAGGAGAAGACUGCGGGUUCGAGUCCCGUACGGAACG [C11A U16G C33U] cannot be ordered by yeast fitness: at most 0.5 for the first, at most 0.5 for the second.

Going from GUUCCGUUGGAGUAACGGUAACGCGUCUCCCGCCUAAGGAGAAGACUGUGGGUUCAAGUCCCGUCCGGAACG [C11A U16C U32G C49U G56A A65C] to GUUCCGUUGGAGUAAAGGUAACGCGUCUCCCUCCUAAGGAGAAGACUGCGGGUUCGAGUCCCGUACGGAACG [C11A U16A], the yeast fitness rises from at most 0.5 to 0.58.

First: GUUCCGUUGGAGUAAUGGUAACGCGUCUCCCUCCAAAGGAGAAGACUGCGGGUUCGAGUCCCGUACGGAACG [C11A U35A]
Second: GUUCCGUUGGAGUAACGCUAACGCGUCUCCCUCCUAAGGAGAAGCCUGCGGGUUCGCGUCCCGUACGCGACG [C11A U16C G18C A45C A57C G68C A69G]
The yeast fitness of the first is higher: 0.535 for the first, at most 0.5 for the second.

GUUCCGUUGGAGUAAUGGUAACGCGUCCCCCUCCUAAGGAGGUGAUUGCGGGUUCGAGUCCUGUACGGAACG [C11A U28C A42G A43U C46U C62U] and GUUCCGUUGGAGUAAGGGUAACGCGUCUCCCUCCUAAGGAGAAGACUGCGGGGUCGAGUCCCGUACGGAACG [C11A U16G U53G] cannot be ordered by yeast fitness: at most 0.5 for the first, at most 0.5 for the second.

GUUCCGUUGGAGAAAUGGUAACGCGUCUCCCUCCUAAGGAGUAGACUGCAGGUUAGAGUCCCGUACGGAACG [C11A U13A A42U G50A C55A] and GUUCCGUUGGAGUAAUGGAAACGCGUCUCCCUCCUAAGGAGAAGACCGCGGGUUAGAGUCUCGUACGGAACG [C11A U19A U47C C55A C61U] cannot be ordered by yeast fitness: at most 0.5 for the first, at most 0.5 for the second.

First: GUUCCGUUGGAGUAAUGGUAACGCGUCGCCCUCCUAAGGAGAACACUGCGGGUUCGAGUCCCGUACGGAACG [C11A U28G G44C]
Second: GUUCCGUUGGAGGAAUGGUAACGCGUGUCCCUCCUAAGGAGAAGACUGCGGGUUCGAGUCCCGUACGGAACG [C11A U13G C27G]
The yeast fitness of the first is higher: 0.602 for the first, at most 0.5 for the second.

First: GUUCCGUUGGAGUAAUGGUAACGCGUCUCCCAUCUAAGGAGAAGACAGCGGGUUCGAGUCCCAUACGGAACG [C11A U32A C33U U47A G63A]
Second: GUUCCGUUGGAGUAAUGGGAACGCGUCUCCCUCCUGAGGAGAAGACUGCGGGUCCGAGUCCCGUACGGCACG [C11A U19G A36G U54C A69C]
The yeast fitness of the first is lower: at most 0.5 for the first, 0.54 for the second.

GUUCCGUUGGAGUAAUGGGAACGCGUCUCCCUCCUAAGGAGAAGACUGAGGGUUCGAGUCCCGUACGGAACG [C11A U19G C49A] and GUUCCGUUGGAGUAAUGGAAACGCGUCUACCACCUAAGGAGAAGACUGCGGGUCGGAGUGCCGUACGGAACG [C11A U19A C29A U32A U54C C55G C60G] cannot be ordered by yeast fitness: at most 0.5 for the first, at most 0.5 for the second.

Work on GUUCCGUUGGAGUAACGGUAACGCGUCUCCCGCCUAAGGAGAAGACUGGGGGUUAGAGUCCCGUAGGGACCG [C11A U16C U32G C49G C55A C66G A70C] yielded a yeast fitness of at most 0.5.

Source: the RNAGym collection of RNA variant scans (doi:10.1126/science.aae0568)
